Broadly, the MIC is the smallest concentration in the dilution series that meets the test's criterion for growth inhibition.

SMILES strings stand for the structures.

Holding throughout (type): functional
The subject of assay [1] is Candida albicans. Kind of assay: Antimicrobial activity against azole-resistant Candida albicans isolate CA10 assessed as growth at 16 ug/ml co-treated with 0.031 ug/ml calcineurin signaling inhibitor tacrolimus after 48 hrs by microdilution checkboard technique relative to control. Further details: scale not given: the % may be the effect or the level left. The gist of the method:
(§1)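 Checkerboard microdilution in RPMI 1640 (pH 7.0, 2% dextrose, 0.165 M MOPS). Azole dilutions run along columns and FK506 along rows, at 4× final concentration. Final inoculum 2.5 × 10^3 CFU/ml from Sabouraud-subcultured cells. Incubated 35°C for 48 h; OD read at 492 nm. Background from microorganism-free plates subtracted. Growth % = well OD / drug-free well OD. Triplicate on different days, values averaged.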
In general terms: Dilution methods test growth across graded concentrations, often in twofold steps.

For assay [2], the system named is Candida albicans. Kind of assay: Antimicrobial activity against azole-resistant Candida albicans isolate CA10 assessed as growth at 0.5 ug/ml cotreated with 0.063 ug/ml calcineurin signaling inhibitor Tacrolimus after 48 hrs by microdilution checkboard technique relative to control. Further details: scale not given: the % may be the effect or the level left. In a few lines:
(§2)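 Checkerboard microdilution in MOPS-buffered RPMI 1640 (pH 7.0, 2% dextrose). Final ranges: azole 0.125–128 μg/ml (FLC) or 0.008–8 μg/ml (ITR, VRC), tacrolimus 0.002–0.125 μg/ml; solvent 1% in single-drug wells. Inoculum 2.5 × 10^3 CFU/ml, 35°C, 48 h. Growth % = background-subtracted OD492 of each well / drug-free well. Triplicate on different days.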

Assay [3] has as its system Candida albicans. Kind of assay: Antimicrobial activity against azole-resistant Candida albicans isolate CA10 assessed as growth at 8 ug/ml cotreated with 0.063 ug/ml calcineurin signaling inhibitor tacrolimus after 48 hrs by microdilution checkerboard technique relative to control. Further details: scale not given: the % may be the effect or the level left. In a few lines:
(§3)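 CA10 in RPMI 1640 with 2% dextrose and 0.165 M MOPS, pH 7.0. Checkerboard used twofold dilutions, with azole alone in row H and the drug-free growth control in well H1. Final inoculum was 2.5 × 10^3 CFU/ml, incubated 35°C for 48 h, with OD read at 492 nm. Growth % = background-subtracted well OD / drug-free well OD. Run in triplicate on different days.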

For assay [4], the system named is Candida albicans. Kind of assay: Antimicrobial activity against azole-resistant Candida albicans isolate CA10 assessed as growth at 32 ug/ml cotreated with 0.063 ug/ml calcineurin signaling inhibitor Tacrolimus after 48 hrs by microdilution checkboard technique relative to control. Also noted: scale not given: the % may be the effect or the level left. In a few lines:
as §3

Assay [5] concerns Candida albicans. Kind of assay: Antimicrobial activity against azole-resistant Candida albicans isolate CA10 assessed as growth at 0.125 ug/ml co-treated with 0.031 ug/ml calcineurin signaling inhibitor tacrolimus after 48 hrs by microdilution checkboard technique relative to control. Also noted: scale not given: the % may be the effect or the level left. The gist of the method:
as §1

For assay [6], the system named is Candida albicans. Kind of assay: Antimicrobial activity against azole-resistant Candida albicans isolate CA10 assessed as growth at 0.25 ug/ml co-treated with 0.031 ug/ml calcineurin signaling inhibitor tacrolimus after 48 hrs by microdilution checkboard technique relative to control. Also noted: scale not given: the % may be the effect or the level left. The gist of the method:
as §1

Assay [7] concerns Candida albicans. As to the kind of experiment: Antimicrobial activity against azole-resistant Candida albicans isolate CA10 assessed as growth at 32 ug/ml co-treated with 0.031 ug/ml calcineurin signaling inhibitor tacrolimus after 48 hrs by microdilution checkboard technique relative to control. Further details: scale not given: the % may be the effect or the level left. In a few lines: as §1

For assay [8], the system named is Candida albicans. As to the kind of experiment: Antimicrobial activity against azole-resistant Candida albicans isolate CA10 assessed as growth at 0.5 ug/ml cotreated with 0.002 ug/ml calcineurin signaling inhibitor tacrolimus after 48 hrs by microdilution checkerboard technique relative to control. Also noted: scale not given: the % may be the effect or the level left. In a few lines:
as §2

In assay [9] the test system is Candida albicans. Kind of assay: Antimicrobial activity against azole-susceptible Candida albicans isolate CA14 assessed as lof reduction in colony count at 10 ug/ml cotreated with calcineurin signaling inhibitor Tacrolimus after 48 hrs by XTT assay. The gist of the method:
(§4)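 Same time-kill setup (10^5 CFU/ml start, azole ± 0.016 μg/ml FK506, 35°C). At each time point, aliquots were mixed 1:1 with XTT (0.5 g/liter in Ringer's lactate) plus 10 μM menadione final. Incubation was in the dark for up to 2 h at 35°C, then formazan was read at 492 nm. OD was converted to CFU via a standard curve (Y = 4.2610x + 4.2087). Triplicate.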

Assay [10] relates to Candida albicans. Kind of assay: Antimicrobial activity against azole-resistant Candida albicans isolate CA10 assessed as growth at 4 ug/ml cotreated with 0.008 ug/ml calcineurin signaling inhibitor tacrolimus after 48 hrs by microdilution checkerboard technique relative to control. Further details: scale not given: the % may be the effect or the level left. The gist of the method: as §3

Assay [11] has as its system Candida albicans. Kind of assay: Antimicrobial activity against azole-resistant Candida albicans isolate CA10 assessed as growth at 64 ug/ml co-treated with 0.008 ug/ml calcineurin signaling inhibitor tacrolimus after 48 hrs by microdilution checkboard technique relative to control. Also noted: scale not given: the % may be the effect or the level left. In a few lines: as §3

Assay [12] has as its system Candida albicans. Kind of assay: Antimicrobial activity against azole-resistant Candida albicans isolate CA10 assessed as growth at 0.125 ug/ml co-treated with 0.004 ug/ml calcineurin signaling inhibitor tacrolimus after 48 hrs by microdilution checkboard technique relative to control. Also noted: scale not given: the % may be the effect or the level left. In a few lines: as §2

The subject of assay [13] is Candida albicans. Kind of assay: Antimicrobial activity against azole-resistant Candida albicans isolate CA10 assessed as growth at 1 ug/ml cotreated with 0.004 ug/ml calcineurin signaling inhibitor Tacrolimus after 48 hrs by microdilution checkboard technique relative to control. Further details: scale not given: the % may be the effect or the level left. The gist of the method:
as §2

Assay [14] deals with Candida albicans. Kind of assay: Antimicrobial activity against azole-resistant Candida albicans isolate CA10 assessed as growth at 16 ug/ml co-treated with 0.004 ug/ml calcineurin signaling inhibitor tacrolimus after 48 hrs by microdilution checkboard technique relative to control. Also noted: scale not given: the % may be the effect or the level left. In a few lines: as §2

The subject of assay [15] is Candida albicans. As to the kind of experiment: Antimicrobial activity against azole-resistant Candida albicans isolate CA10 assessed as growth at 8 ug/ml after 48 hrs by microdilution checkerboard technique relative to control. The gist of the method: as §3
Assay [16] deals with Candida albicans. As to the kind of experiment: Antimicrobial activity against azole-resistant Candida albicans isolate CA10 assessed as growth at 64 ug/ml after 48 hrs by microdilution checkerboard technique relative to control. The gist of the method: as §3
Assay [17] relates to Candida albicans. As to the kind of experiment: Antimicrobial activity against azole-resistant Candida albicans isolate CA10 assessed as growth at 0.031 ug/ml after 48 hrs by microdilution checkerboard technique relative to control. The gist of the method:
as §1

The test system of assay [18] is Candida albicans. Kind of assay: Antimicrobial activity against azole-resistant Candida albicans isolate CA10 assessed as log reduction in colony count at 10 ug/ml co-treated with calcineurin signaling inhibitor tacrolimus after 48 hrs by XTT assay. The gist of the method: as §4
Background: Tetrazolium dyes change colour on reduction, which living cells bring about.

Assay [19] concerns Candida albicans. As to the kind of experiment: Antimicrobial activity against azole-susceptible Candida albicans isolate CA12 co-treated with calcineurin signaling inhibitor tacrolimus after 48 hrs by microdilution checkerboard technique. Conditions: isolate CA12, 48 h. The gist of the method: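 Checkerboard microdilution in MOPS-buffered RPMI 1640 (pH 7.0, 2% dextrose) with 2.5 × 10^3 CFU/ml for 48 h at 35°C. Final FK506 was 0.002–0.125 μg/ml. Azole finals were FLC 0.125–128 μg/ml, and ITR and VRC 0.008–8 μg/ml. MIC80 is an 80% OD492 decrease vs drug-free control. Interaction was scored by FICI (synergy ≤0.5, antagonism >4) and by ΔE from triplicates.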

The subject of assay [20] is Candida albicans. As to the kind of experiment: Antimicrobial activity against azole-resistant Candida albicans isolate CA10 assessed as growth at 16 ug/ml cotreated with 0.125 ug/ml calcineurin signaling inhibitor tacrolimus after 48 hrs by microdilution checkerboard technique relative to control. Further details: scale not given: the % may be the effect or the level left. In a few lines:
as §2

The test system of assay [21] is Candida albicans. As to the kind of experiment: Antimicrobial activity against azole-resistant Candida albicans isolate CA10 assessed as growth at 128 ug/ml cotreated with 0.125 ug/ml calcineurin signaling inhibitor Tacrolimus after 48 hrs by microdilution checkboard technique relative to control. Further details: scale not given: the % may be the effect or the level left. The gist of the method:
as §2

As to `OC(Cn1cncn1)(Cn1cncn1)c1ccc(F)cc1F` [FLUCONAZOLE], the Activity in assay [1] is 15%; in assay [2], 13%; in assay [3] it was 12%; in [4], 1%; in assay [5] it was 36%; in assay [6], 23%. The Activity turned out to be 16% in assay [7]; 55% in assay [8]; 1.51 in assay [9]; 30% in assay [10]; 21% in assay [11]; 67% in assay [12]. Further, the Activity in assay [13] was determined as 29%; in assay [14] it was 35%; in assay [15], 55%; in [16] it was 48%; in assay [17], 93%; in assay [18] it was 2.37. For the same molecule, the results for the Activity in assay [20] and in [21] were 3% and 0%, respectively. Further, the MIC in [19] amounted to 2 µg/mL.

The record behind these values is ChEMBL document CHEMBL1151472, “In vitro interactions between tacrolimus and azoles against Candida albicans determined by different methods” (2008).
